Source: paper PMC8753982 (ACS chemical neuroscience, 2019)
Entries after “also recorded” stand apart in the source; their conditions may differ. Each block holds one molecule with its values, some of them ahead of it.

What was measured:
[1] = biological target: T1, endogenous mGlu5 in striatal neurons (Rattus norvegicus, UniProt P31424); assay: Single cell Ca2+ imaging; assay type: cell-based; details: for effect on Quis-mediated Ca2+ responses (intracellular mGlu5): compound at 1, 5, 10 μM; for effect on single cell intracellular responses at 10-fold IC50: at 10-fold their IC50 values (refs 20, 25)
T1 sequence (P31424 21-1203): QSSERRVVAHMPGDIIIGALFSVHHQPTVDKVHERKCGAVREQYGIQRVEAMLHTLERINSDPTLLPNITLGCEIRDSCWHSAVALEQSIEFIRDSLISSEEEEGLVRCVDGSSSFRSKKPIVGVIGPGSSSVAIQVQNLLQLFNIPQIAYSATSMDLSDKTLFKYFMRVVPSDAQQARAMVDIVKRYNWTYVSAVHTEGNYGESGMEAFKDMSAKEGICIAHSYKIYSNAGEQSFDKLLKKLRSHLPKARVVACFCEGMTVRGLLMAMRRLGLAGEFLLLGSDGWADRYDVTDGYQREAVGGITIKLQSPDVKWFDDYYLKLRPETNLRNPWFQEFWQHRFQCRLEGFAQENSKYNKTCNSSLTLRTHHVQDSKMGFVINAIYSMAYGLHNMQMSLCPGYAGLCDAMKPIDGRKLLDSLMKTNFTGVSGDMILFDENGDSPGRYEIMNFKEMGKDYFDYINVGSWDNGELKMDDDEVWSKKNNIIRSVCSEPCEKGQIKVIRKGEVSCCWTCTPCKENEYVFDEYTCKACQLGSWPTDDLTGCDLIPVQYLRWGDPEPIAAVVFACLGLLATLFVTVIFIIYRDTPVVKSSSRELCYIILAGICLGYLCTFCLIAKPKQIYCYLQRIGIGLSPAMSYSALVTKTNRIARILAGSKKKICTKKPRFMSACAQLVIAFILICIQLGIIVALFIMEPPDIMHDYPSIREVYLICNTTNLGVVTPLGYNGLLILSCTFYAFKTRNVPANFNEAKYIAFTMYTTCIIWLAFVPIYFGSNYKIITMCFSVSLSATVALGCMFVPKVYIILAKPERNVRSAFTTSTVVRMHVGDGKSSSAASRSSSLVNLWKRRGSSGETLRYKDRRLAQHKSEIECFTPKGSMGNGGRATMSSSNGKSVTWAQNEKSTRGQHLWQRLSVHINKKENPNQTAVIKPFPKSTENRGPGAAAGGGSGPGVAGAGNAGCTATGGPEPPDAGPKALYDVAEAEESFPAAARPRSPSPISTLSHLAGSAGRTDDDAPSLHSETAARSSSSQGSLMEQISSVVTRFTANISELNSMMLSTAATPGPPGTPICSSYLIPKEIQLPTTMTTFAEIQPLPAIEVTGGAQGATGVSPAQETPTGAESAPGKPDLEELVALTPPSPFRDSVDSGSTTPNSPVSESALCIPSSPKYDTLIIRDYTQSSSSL
Outline: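 Primary striatal cultures from 1-day-old neonatal rat pups, on gridded glass dishes, loaded with 5 μM Oregon Green 488 BAPTA-AM. Cultures were preincubated with 20 μM CPCCOEt (mGlu1 antagonist) plus 25 μM AMPA receptor antagonist, then imaged by confocal microscopy during agonist (Quis 10 μM) and NAM (1, 5, 10 μM) exposure. Signals were taken as fractional fluorescence change over basal and normalized to Quis response (% Quis).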

mGlu5 = details: read-out: published IC50; cited from earlier work
[2] = biological target: T1, endogenous mGlu5 in striatal neurons; assay: Fluorescence-based Ca2+ flux assay with a microplate reader; assay type: cell-based
mGlu5 (mGlu5/HEK cells) = assay: Single cell Ca2+ imaging; assay type: cell-based; details: for effect on DHPG-induced oscillatory Ca2+ response: DHPG 100 μM, NAM applied after agonist at 1, 5, 10 μM; for effect of NAM pretreatment on DHPG or Quis-mediated Ca2+ responses: DHPG 100 μM or Quis 10 μM
[3] = biological target: mGlu5 (mGlu5/HEK stable cell line) (Rattus norvegicus, UniProt P31424); assay: Fluorescence-based Ca2+ flux assay with a microplate reader; assay type: cell-based; details: for LLE: LLE = pIC50 − log P (consensus log Po/w Table 1, IC50 Table 3)
Chain of mGlu5 (mGlu5/HEK stable cell line) (Rattus norvegicus, UniProt P31424) (P31424 21-1203): as above

[4] = biological target: T2, endogenous mGlu5 in hippocampal neurons (Rattus norvegicus, UniProt P31424); assay: as above; assay type: cell-based
T2 sequence (P31424 21-1203): as above

[5] = biological target: endogenous mGlu5 in cortical neurons (Rattus norvegicus, UniProt P31424); assay: as above; assay type: cell-based
Chain of endogenous mGlu5 in cortical neurons (P31424 21-1203): as above

[6] = tested on: mGlu5 (mGlu5/HEK stable cell line); assay: as above; assay type: cell-based; details: LLE = pIC50 − log P (consensus log Po/w Table 1, IC50 Table 3)
Chain of mGlu5 (mGlu5/HEK stable cell line) (P31424 21-1203): as above

[7] = biological target: T2, endogenous mGlu5 in hippocampal neurons; assay: Single cell Ca2+ imaging; assay type: cell-based; details: pretreatment 1 μM, Quis 10 μM

Compound: NC(CC1c2ccccc2Sc2ccccc21)(C(=O)O)C1CC(C(=O)O)C1 (mixture of isomers) [LY393053, 2-Amino-2-(3-cis/trans-carboxycyclobutyl)-3-(9H-thioxanthen-9-yl) propionic acid]
- effect on Quis-mediated Ca2+ responses (intracellular mGlu5) ([1]; striatal neurons, Quis 10 μM): neither 5MPEP,[34] a neutral allosteric modulator, nor LY393053 affected Quis-induced Ca^2+ rises

Compound: Cc1cccnc1C#Cc1ccccc1 [5MPEP, 5-methyl-6-(phenylethynyl)-pyridine]
- effect on Quis-mediated Ca2+ responses (intracellular mGlu5) ([1]; striatal neurons, Quis 10 μM): neither 5MPEP,[34] a neutral allosteric modulator, nor LY393053 affected Quis-induced Ca^2+ rises

Compound: Cc1cccc(C#Cc2ccccc2)n1 [MPEP, 2-methyl-6-(phenylethynyl)pyridine]
- effect on DHPG-induced oscillatory Ca2+ response (mGlu5 (mGlu5/HEK cells)): blocked
- effect of NAM pretreatment on DHPG or Quis-mediated Ca2+ responses (mGlu5 (mGlu5/HEK cells)): completely blocked

Compound: N[C@@H](Cn1oc(=O)[nH]c1=O)C(=O)O [Quis, Quisqualate]
- EC50 [2]: 1310 ± 360 nM
- fold difference in EC50 between the cortical and hippocampal neurons and the striatum, respectively ([2]; Quis): 8–10 fold
- fold difference in the EC50 for Quis in HEK cells versus striatal neurons ([2]; mGlu5/HEK versus endogenous mGlu5-expressing striatal neurons): 42 fold
- Quis EC80 ([2]; striatal): 5250 ± 1430 nM
- difference in EC50 between cell surface and intracellular mGlu5 ([2]; striatum, Quis with versus without LY393053 20 μM): no difference in EC50
- Quis EC80 [3]: 125 ± 32.3 nM
- EC50 [4]: 122 ± 12.1 nM
- Quis EC80 ([4]; hippocampal): 515 ± 51.4 nM
- fold difference in potency, Quis with versus without LY393053 ([4]; hippocampus, LY393053 20 μM): ~1.8 fold
- EC50 [5]: 168 ± 55.8 nM
- fold difference in potency, Quis with versus without LY393053 ([5]; cortex, LY393053 20 μM): ~1.8 fold
- Quis EC80 ([5]; cortical): 670 ± 223 nM

Now from value to molecule, other results behind:

- IC50 [2]: 9440 ± 3780 nM
- fold shift of IC50 between mGlu5/HEK cells and striatal cultures [2]: 250 fold
- LLE [3]: 4.57
- effect on DHPG-induced Ca2+ response ([1]; striatal neurons, pre- or post-treatment, cell-surface only agonist DHPG): blocked
- IC50 [4]: 257 ± 27.4 nM
- IC50 [5]: 270 ± 73 nM
Compound: COC(=O)N1CC[C@@H]2[C@H]1CCC[C@@]2(O)C#Cc1cccc(C)c1 [AFQ056, methyl (3aR,4S,7aR)-4-hydroxy-4-[(3-methylphenyl)ethynyl]octahydro-1H-indole-1-carboxylate]
- IC50 (mGlu5): 30 nM
- effect on DHPG-induced oscillatory Ca2+ response (mGlu5 (mGlu5/HEK cells)): inhibited; also recorded: blocked
- effect on Quis-induced Ca2+ response (mGlu5 (mGlu5/HEK cells); Quis 10 μM, NAM at 1, 5, 10 μM): inhibited; also recorded: blocked
- effect of NAM pretreatment on DHPG or Quis-mediated Ca2+ responses (mGlu5 (mGlu5/HEK cells)): completely blocked
- effect on Quis-mediated Ca2+ responses (intracellular mGlu5) ([1]; striatal neurons, Quis 10 μM): neither 1, 5, nor 10 μM AFQ056 blocked Quis-mediated Ca^2+ responses; also recorded: did not completely block; also recorded: fails to block

- IC50 [2]: 3560 ± 520 nM
- LLE [6]: 4.29
- effect on single cell intracellular responses at 10-fold IC50 [1]: did not block
- effect on Quis-mediated Ca2+ responses (intracellular mGlu5) ([1]; striatal neurons, Quis 10 μM): less effective
- IC50 [4]: 96.2 ± 17.8 nM
- IC50 [5]: 380 ± 78 nM
Compound: C[C@@H](Oc1nnc(-c2ccncc2)n1C)c1cc(-c2cccc(Cl)c2)on1 [AZD2066, 4-[5-[(1R)-1-[5-(3-chlorophenyl)-3-isoxazolyl]ethoxy]-4-methyl-4H-1,2,4-triazol-3-yl]pyridine]
- effect on DHPG-induced oscillatory Ca2+ response (mGlu5 (mGlu5/HEK cells)): blocked
- effect of NAM pretreatment on DHPG or Quis-mediated Ca2+ responses (mGlu5 (mGlu5/HEK cells)): completely blocked

- maximum DHPG-induced Ca2+ increase, % of the Quis-induced response ([2]; plate reader, cell type not given): 15–20%
Compound: N[C@H](C(=O)O)c1cc(O)cc(O)c1 [DHPG, (S)-3,5-dihydroxyphenylglycine]

- IC50 [2]: 2930 ± 480 nM
- fold shift of IC50 between mGlu5/HEK cells and striatal cultures [2]: 16 fold
- effect on Quis-induced Ca2+ response at 1 μM NAM [7]: less effective
- LLE [3]: 5.50
- effect on single cell intracellular responses at 10-fold IC50 [1]: did not block
- effect on Quis-mediated Ca2+ responses (intracellular mGlu5) ([1]; striatal neurons, Quis 10 μM): less effective
- effect on Quis-induced Ca2+ response at 1 μM NAM ([1]; striatal, pretreatment 1 μM, Quis 10 μM): less effective
- IC50 [4]: 442 ± 150 nM
- IC50 [5]: 807 ± 53.5 nM
- LLE ([5]; cortical, LLE = pIC50 − log P (consensus log Po/w Table 1, IC50 Table 3)): 2.94
Compound: CN1CC(=O)N=C1NC(=O)Nc1cccc(Cl)c1 [Fenobam, N-(3-chlorophenyl)-N′-(4,5-dihydro-1-methyl-4-oxo-1H-imidazol-2-yl)urea]
- effect on DHPG-induced oscillatory Ca2+ response (mGlu5 (mGlu5/HEK cells)): blocked
- effect on Quis-induced Ca2+ response at 1 μM NAM (mGlu5 (mGlu5/HEK cells); pretreatment 1 μM, Quis 10 μM): less effective
- effect of NAM pretreatment on DHPG or Quis-mediated Ca2+ responses (mGlu5 (mGlu5/HEK cells)): completely blocked

- IC50 [2]: 62 ± 17.5 nM
- LLE [6]: 4.59
- IC50 [4]: 8.97 ± 3.4 nM
- IC50 [5]: 80.2 ± 16.8 nM
- fold difference of potency in cortical neurons versus HEK cells [5]: 45 fold
Compound: Cc1nc(C#Cc2ccnc(Cl)c2)c(C)n1-c1ccc(F)cc1 [RG7090, 2-chloro-4-((1-(4-fluorophenyl)-2,5-dimethyl-1H-imidazol-4-yl)ethynyl)pyridine]
- effect on DHPG-induced oscillatory Ca2+ response (mGlu5 (mGlu5/HEK cells)): blocked
- effect of NAM pretreatment on DHPG or Quis-mediated Ca2+ responses (mGlu5 (mGlu5/HEK cells)): completely blocked
- effect on Quis-mediated Ca2+ responses (intracellular mGlu5) ([1]; striatal neurons, Quis 10 μM): most effective; also recorded: very effective
